Published values collected from several papers.
SIRT6: NAD-dependent protein deacylase sirtuin-6 (SIRT6, Homo sapiens, UniProt Q8N6T7)
MAPK6: Mitogen-activated protein kinase 6 (MAPK6, Homo sapiens, UniProt Q16659)
PBK: Lymphokine-activated killer T-cell-originated protein kinase (PBK, Homo sapiens, UniProt Q96KB5)
VRK1: Serine/threonine-protein kinase VRK1 (VRK1, Homo sapiens, UniProt Q99986)

CC(N)c1ccc(C(=O)NOCc2ccc(C(F)(F)F)cc2)cc1 (stereo not drawn)  inhibition (SIRT6; enzyme activity, inhibitor, fluorescence; 100 µM): 89.2%
Cc1ccc(C(=O)Nc2ccc(CN3CCN(C)CC3)c(C(F)(F)F)c2)cc1C#Cc1cnc2cccnn12  remaining activity (MAPK6; enzyme activity, inhibitor; 23.5 nM): 100%
Nc1nonc1-n1cc(C(=O)N/N=C/c2ccc(F)cc2)nn1  remaining activity (SIRT6; enzyme activity, inhibitor, fluorescence; 100 µM): 43%
CC(C)(O)c1cn(-c2ccc(-c3cccc(S(C)(=O)=O)c3)cc2)c(C(C)(C)c2ccccc2Cl)n1  Emax (Oxysterols receptor LXR-beta (NR1H2, Homo sapiens, UniProt P55055); reporter gene, agonist; CV-1): 72%
Nc1ncnc2occ(-c3ccc(NC(=O)Nc4cc(C(F)(F)F)ccc4F)cc3)c12  remaining signal (MAPK6; cell-free assay, inhibitor; 20 µM): 100%
Nc1nonc1-n1cc(C(=O)N/N=C/c2ccco2)nn1  remaining activity (SIRT6; enzyme activity, inhibitor, fluorescence; 100 µM): 40.9%
NC(=O)c1ccc(C(=O)NOCc2cccc(F)c2)cc1  inhibition (SIRT6; enzyme activity, inhibitor, fluorescence; 100 µM): 74.1%
COC(=O)c1ccc(O)c(/C=N/NC(=O)c2cn(-c3nonc3N)nn2)c1  remaining activity (SIRT6; enzyme activity, inhibitor, fluorescence; 100 µM): 99.6%
Cn1c2c(c3ccc(Cl)c(Cl)c31)C(C#N)C1(CCCC1)NC2=O (stereo not drawn)  ΔTm (PBK; thermal stability, DSF; 10 µM): 0 °C
O=C(Nc1ccc(S(=O)(=O)N2CCC(Cl)CC2)cc1)c1ccc([N+](=O)[O-])o1  inhibition (Voltage-dependent N-type calcium channel subunit alpha-1B (Cacna1b, Rattus norvegicus, UniProt Q02294); cell-free assay; 10 µM): 18%
COc1cc(Cl)c(C(=O)N[C@@H](CN[C@H]2CC[C@@H](N)CC2)Cc2ccc(C#N)cc2)cc1-c1ccc(CN[C@H](C)c2ccc(C)cc2)o1  remaining activity ([Pyruvate dehydrogenase (acetyl-transferring)] kinase isozyme 4, mitochondrial (PDK4, Homo sapiens, UniProt Q16654); enzyme activity, inhibitor; 1 µM): 103%
CCC1(CC)NC(=O)c2c(c3ccc(Cl)c(Cl)c3n2C)C1C#N (stereo not drawn)  ΔTm (VRK1; thermal stability, DSF; 10 µM): 0 °C
NCCc1ccc(C(=O)NOCc2ccc(C(F)(F)F)cc2)cc1  inhibition (SIRT6; enzyme activity, inhibitor, fluorescence; 100 µM): 88.4%
CC/C(=N\NC(=O)NCc1cccc(O)c1)c1ccc(O)c(C)c1O  inhibition (ALK tyrosine kinase receptor (ALK, Homo sapiens, UniProt Q9UM73, C1156Y); enzyme activity, inhibitor; 0.1 µM): 2.3%
Nc1nonc1-n1cc(C(=O)N/N=C/c2ccc([N+](=O)[O-])cc2O)nn1  remaining activity (SIRT6; enzyme activity, inhibitor, fluorescence; 100 µM): 20.6%
Cn1c2c(c3ccc(Cl)c(Cl)c31)C(C#N)C(C)(C)NC2=O (stereo not drawn)  ΔTm (PBK; thermal stability, DSF; 10 µM): -0.6 °C
NC(=O)c1ccc(C(=O)NOCc2ccc(C(F)(F)F)c(Cl)c2)cc1  inhibition (SIRT6; enzyme activity, inhibitor, fluorescence; 100 µM): 90.4%
Nc1nonc1-n1cc(C(=O)N/N=C/c2ccccc2Cl)nn1  remaining activity (SIRT6; enzyme activity, inhibitor, fluorescence; 100 µM): 22.8%
NC(=O)c1ccc(C(=O)NOCc2cccc(Br)c2)cc1  inhibition (SIRT6; enzyme activity, inhibitor, fluorescence; 100 µM): 82.3%
CC1(C)NC(=O)c2[nH]c3c(Cl)c(Cl)ccc3c2C1C#N (stereo not drawn)  ΔTm (VRK1; thermal stability, DSF; 10 µM): 0.2 °C
NC(=O)c1ccc(C(=O)NOCc2ccc3nccnc3c2)cc1  inhibition (SIRT6; enzyme activity, inhibitor, fluorescence; 100 µM): 61.4%
Cn1c2c(c3ccc(Cl)c(Cl)c31)C(C#N)C1(CCNCC1)NC2=O (racemic)  ΔTm (PBK; thermal stability, DSF; 10 µM): -0.9 °C
Oc1ccc(-c2nc(-c3ccncc3)c(-c3ccc(F)cc3)[nH]2)cc1  ΔTm (Bromodomain-containing protein 7 (BRD7, Homo sapiens, UniProt Q9NPI1); thermal stability, DSF; 10 µM): 1.3 °C
NC(=O)c1ccc(C(=O)NOCc2ccc(Cl)cc2)cc1  inhibition (SIRT6; enzyme activity, inhibitor, fluorescence; 100 µM): 79.5%
